Test results published in publication PMC11365375 (Acta Pharmaceutica Sinica. B, 2024).

How the values were obtained:
H460^R231Q cells = assay: Cell proliferation assay; assay type: cell-based, human; conditions: for IC50: Homo sapiens, 72 h, read-out: H460^R231Q (IC50, μmol/L)
In short: (§1)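 Human NCI-H460 NSCLC cells engineered to express wild-type or R231Q DOT1L (aa 1–416) were grown in RPMI 1640 with 10% FBS. Cells were seeded in 96-well plates and exposed to a range of test compound concentrations for 72 h at 37 °C, 5% CO₂. Growth was read by CCK-8 on a plate reader, and IC50 values were derived from the dose–response.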

H460^WT cells = assay: Cell proliferation assay; assay type: cell-based; conditions: Homo sapiens, 72 h, read-out: H460^WT (IC50, μmol/L)
In short: as §1

[1] = system: DOT1L^R231Q mediated H3K79me2 level in H460^R231Q cells; assay: Quantitative Western blot analysis of H3K79me2 level in H460^R231Q cells; assay type: cell-based, human
In short: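 H460^R231Q cells were treated with test compound, and histones were extracted with a total histone extraction kit; protein was quantified by BCA. Extracts were resolved on 8–15% SDS-PAGE, transferred to PVDF and probed for H3K79me2 and histone H3, with ECL/X-ray film detection. Band densities were quantified, and H3K79me2 was normalised to H3. The dimethylation index was the compound value divided by the SGC0946 (positive control) value.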

[2] = system: H3K27me3, H3K9me2, H3K4me1 and H3K36me2 levels; assay: WB analysis of common histone H3 modifications in H460^R231Q cells; assay type: cell-based, human; conditions: Fig. 7
In short: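 H460^R231Q cells were treated with test compound alongside an SGC0946 positive control. Histone extracts (or RIPA lysates with protease/phosphatase inhibitors) were quantified by BCA, separated on 8–15% SDS-PAGE and blotted to PVDF. Blots were probed for H3K27me3, H3K9me2, H3K4me1 and H3K36me2 and detected by ECL on X-ray film. Membranes were stripped and reprobed for proteins of similar size.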

H460^WT = conditions: WT group, in vivo; cited from earlier work
H460^R231Q = conditions: R231Q group, in vivo; cited from earlier work
DOT1L^WT = DOT1L^WT (Homo sapiens, UniProt Q8TEK3); assay: DOT1L^WT methyltransferase assay; assay type: biochemical
Sequence of DOT1L^WT (Q8TEK3 whole entry): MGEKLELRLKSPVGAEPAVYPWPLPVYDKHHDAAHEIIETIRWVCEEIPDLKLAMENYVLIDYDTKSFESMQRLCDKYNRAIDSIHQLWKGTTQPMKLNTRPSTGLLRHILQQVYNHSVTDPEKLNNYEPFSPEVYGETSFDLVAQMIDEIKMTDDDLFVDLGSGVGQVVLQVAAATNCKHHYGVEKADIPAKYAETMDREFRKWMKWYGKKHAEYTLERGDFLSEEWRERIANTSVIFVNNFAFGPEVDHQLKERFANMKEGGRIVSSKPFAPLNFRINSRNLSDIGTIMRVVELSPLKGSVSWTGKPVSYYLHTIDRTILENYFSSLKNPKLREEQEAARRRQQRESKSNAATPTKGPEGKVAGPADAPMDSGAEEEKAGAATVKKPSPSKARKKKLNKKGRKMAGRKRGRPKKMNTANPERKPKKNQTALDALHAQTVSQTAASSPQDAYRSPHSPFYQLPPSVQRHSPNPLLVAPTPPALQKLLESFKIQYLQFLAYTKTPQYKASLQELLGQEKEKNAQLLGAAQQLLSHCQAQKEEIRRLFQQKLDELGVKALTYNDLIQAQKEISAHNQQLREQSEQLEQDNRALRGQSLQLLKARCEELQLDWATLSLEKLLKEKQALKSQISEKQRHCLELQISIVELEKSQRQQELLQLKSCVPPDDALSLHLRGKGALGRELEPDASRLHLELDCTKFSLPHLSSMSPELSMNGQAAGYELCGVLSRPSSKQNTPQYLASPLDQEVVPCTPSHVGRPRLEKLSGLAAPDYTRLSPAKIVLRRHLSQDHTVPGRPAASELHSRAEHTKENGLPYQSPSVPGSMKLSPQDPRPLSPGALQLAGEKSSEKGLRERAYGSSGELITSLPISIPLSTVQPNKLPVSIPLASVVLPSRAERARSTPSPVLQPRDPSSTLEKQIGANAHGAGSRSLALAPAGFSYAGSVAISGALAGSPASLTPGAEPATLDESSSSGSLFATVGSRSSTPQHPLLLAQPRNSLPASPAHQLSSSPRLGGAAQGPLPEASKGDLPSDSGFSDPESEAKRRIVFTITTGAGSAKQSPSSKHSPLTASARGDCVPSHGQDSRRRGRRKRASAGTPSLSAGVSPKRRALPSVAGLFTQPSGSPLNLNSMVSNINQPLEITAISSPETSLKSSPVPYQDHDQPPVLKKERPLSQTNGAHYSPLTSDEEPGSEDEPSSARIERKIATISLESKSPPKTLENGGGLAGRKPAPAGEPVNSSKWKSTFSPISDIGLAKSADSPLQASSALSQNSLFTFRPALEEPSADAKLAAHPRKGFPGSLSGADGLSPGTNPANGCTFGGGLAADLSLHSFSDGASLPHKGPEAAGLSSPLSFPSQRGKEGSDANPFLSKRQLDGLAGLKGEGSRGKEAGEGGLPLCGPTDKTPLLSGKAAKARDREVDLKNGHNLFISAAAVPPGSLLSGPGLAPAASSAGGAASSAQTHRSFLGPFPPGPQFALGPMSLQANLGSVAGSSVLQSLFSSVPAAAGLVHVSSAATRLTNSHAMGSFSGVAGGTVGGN
In short: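 Commercial wild-type DOT1L was preincubated with test compound, 1% DMSO vehicle or SGC0946 positive control for 15 min at 25 °C. Nucleosomes plus SAM were added for 60 min, then detection buffer for 10 min, then anti-SAH-Lumi4-Tb and SAH-d2 for 60 min, all at 25 °C. The TR-FRET 665/620 nm ratio was read. % inhibition was scaled between vehicle and positive control; dose–response in duplicate, fitted for IC50.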

[3] = cited from earlier work

Row | SMILES | IC50 (H460^R231Q cells) | other results
1 | CCN(CC)CCCN(C[C@H]1O[C@@H](n2cnc3c(N)ncnc32)[C@H](O)[C@@H]1O)C1CCN(Cc2nc3ccc(NC(=O)C(C)(C)C)cc3[nH]2)CC1 [Compound 42] | 73.3 ± 3.18 µmol/L | –
2 | CC(C)(C)C(=O)Nc1ccc(NC(=O)N2CC3CC(N(CC(=O)NC4CC4)C[C@H]4O[C@@H](n5cnc6c(N)ncnc65)[C@H](O)[C@@H]4O)CC3C2)cc1 (some centres unmarked) [Compound 20] | 52.7 ± 2.99 µmol/L | –
3 | CC(C)(C)C(=O)Nc1ccc2[nH]c(CN3CCC(N(CCC(=O)N4CCS(=O)(=O)CC4)C[C@H]4O[C@@H](n5cnc6c(N)ncnc65)[C@H](O)[C@@H]4O)CC3)nc2c1 [Compound 34] | 59.4 ± 4.38 µmol/L | –
4 | CC(C)(C)C(=O)Nc1ccc(NC(=O)N2CC3CC(N(CC(=O)N4CCSCC4)C[C@H]4O[C@@H](n5cnc6c(N)ncnc65)[C@H](O)[C@@H]4O)CC3C2)cc1 (some centres unmarked) [Compound 22] | 44.6 ± 3.87 µmol/L | –
5 | CC1CCN(C(=O)CN(C[C@H]2O[C@@H](n3cnc4c(N)ncnc43)[C@H](O)[C@@H]2O)C2CCN(Cc3nc4ccc(NC(=O)C(C)(C)C)cc4[nH]3)CC2)CC1 [Compound 27] | 46.7 ± 3.7 µmol/L | –
6 | CC(C)(C)C(=O)Nc1ccc2[nH]c(CN3CCC(N(CCC(=O)N4CCSCC4)C[C@H]4O[C@@H](n5cnc6c(N)ncnc65)[C@H](O)[C@@H]4O)CC3)nc2c1 [Compound 35] | 18.6 ± 0.94 µmol/L | –
7 | CC(C)N(C[C@H]1O[C@@H](n2cnc3c(N)ncnc32)[C@H](O)[C@@H]1O)C1CC2CN(C(=O)Nc3ccc(C(C)(C)C)cc3)CC2C1 (some centres unmarked) [Compound 2] | 40.1 ± 3.73 µmol/L | IC50 (H460^WT cells): > 100 µmol/L
8 | CC(C)N(C[C@H]1O[C@@H](n2cnc3c(N)ncnc32)[C@H](O)[C@@H]1O)C1CC2CN(C(=O)Nc3ccc(NC(=O)C(C)(C)C)cc3)CC2C1 (some centres unmarked) [Compound 5] | 37.9 ± 3.09 µmol/L | inhibitory activity against DOT1L^R231Q in WB assay ([1]; H3K79me2 level, H460^R231Q cells): moderate inhibitory activity; IC50 (H460^WT cells): > 100 µmol/L
9 | CC(C)N(CCC1CC2CN(C(=O)Nc3ccc(C(C)(C)C)cc3)CC2C1)C[C@H]1O[C@@H](n2cnc3c(N)ncnc32)[C@H](O)[C@@H]1O (some centres unmarked) [Compound 12] | > 100 µmol/L | –
10 | COc1ccc(CN2CC3CC(N(C[C@H]4O[C@@H](n5cnc6c(N)ncnc65)[C@H](O)[C@@H]4O)C(C)C)CC3C2)cc1Br (some centres unmarked) [Compound 8] | 85.8 ± 6.87 µmol/L | IC50 (H460^WT cells): > 100 µmol/L
11 | CC(C)N(CCCNC(=O)Nc1ccc(C(C)(C)C)cc1)C[C@H]1O[C@@H](n2cc(Br)c3c(N)ncnc32)[C@H](O)[C@@H]1O [SGC0946] | 38 ± 5.24 µmol/L | H3K79me2 level (WB of common histone H3 modifications) ([1]; H460^R231Q cells, Fig. 7): decrease; IC50 (H460^WT cells): 9.18 ± 0.11 µmol/L; H3K27me3, H3K9me2, H3K4me1 and H3K36me2 levels [2]: remained relatively unchanged; TGI (H460^WT): 44.4%; TGI (H460^R231Q): 26.5%; IC50 (DOT1L^WT): 0.0184 µM
12 | COC(=O)CN(C[C@H]1O[C@@H](n2cnc3c(N)ncnc32)[C@H](O)[C@@H]1O)C1CCN(Cc2nc3cc(NC(=O)C(C)(C)C)ccc3[nH]2)CC1 [Compound 24] | 94 ± 7.07 µmol/L | –
13 | CN(C[C@H]1O[C@@H](n2cnc3c(N)ncnc32)[C@H](O)[C@@H]1O)C1CCN(Cc2nc3cc(NC(=O)C(C)(C)C)ccc3[nH]2)CC1 [Compound 23] | 34.8 ± 1.92 µmol/L | –
14 | CCN1CCN(CCCN(C[C@H]2O[C@@H](n3cnc4c(N)ncnc43)[C@H](O)[C@@H]2O)C2CCN(Cc3nc4cc(NC(=O)C(C)(C)C)ccc4[nH]3)CC2)CC1 [Compound 39] | 27.6 ± 1.31 µmol/L | fold decreased activity against H460^R231Q cells (H460^R231Q cells; versus 37): 4 fold
15 | CC1CCN(CCCN(C[C@H]2O[C@@H](n3cnc4c(N)ncnc43)[C@H](O)[C@@H]2O)C2CCN(Cc3nc4cc(NC(=O)C(C)(C)C)ccc4[nH]3)CC2)CC1 [Compound 38] | 43.1 ± 1.88 µmol/L | –
16 | CC(C)N(C[C@H]1O[C@@H](n2cnc3c(N)ncnc32)[C@H](O)[C@@H]1O)C1CC2CN(C(=O)Nc3ccc(Br)cc3)CC2C1 (some centres unmarked) [Compound 3] | 48.8 ± 2.76 µmol/L | IC50 (H460^WT cells): > 100 µmol/L
17 | CC(C)(C)C(=O)Nc1ccc2nc(CN3CCC(N(CC(=O)N4CCOCC4)C[C@H]4O[C@@H](n5cnc6c(N)ncnc65)[C@H](O)[C@@H]4O)CC3)[nH]c2c1 [Compound 30] | 46.1 ± 3 µmol/L | –
18 | CC(C)N(C[C@H]1O[C@@H](n2cnc3c(N)ncnc32)[C@H](O)[C@@H]1O)[C@H]1C[C@@H](CCc2nc3cc(C(C)(C)C)ccc3[nH]2)C1 [EPZ5676] | – | clearance [3]: 68 mL/min/kg; oral bioavailability (F) [3]: 0%
19 | CN(C[C@H]1O[C@@H](n2cnc3c(N)ncnc32)[C@H](O)[C@@H]1O)C1CC2CN(C(=O)Nc3ccc(C(C)(C)C)cc3)CC2C1 (some centres unmarked) [Compound 1] | 77.6 ± 3.18 µmol/L | IC50 (H460^WT cells): > 100 µmol/L

Row | SMILES | IC50 (H460^R231Q cells) | other results
20 | CC(C)(C)C(=O)Nc1ccc2nc(CN3CCC(N(CC(=O)N4CCCC4)C[C@H]4O[C@@H](n5cnc6c(N)ncnc65)[C@H](O)[C@@H]4O)CC3)[nH]c2c1 [Compound 26] | 46.7 ± 2.69 µmol/L | –
21 | CC(C)N(CCC1CC2CN(C(=O)Nc3ccc(NC(=O)C(C)(C)C)cc3)CC2C1)C[C@H]1O[C@@H](n2cnc3c(N)ncnc32)[C@H](O)[C@@H]1O (some centres unmarked) [Compound 14] | > 100 µmol/L | –
22 | CN(C)C(=O)CN(C[C@H]1O[C@@H](n2cnc3c(N)ncnc32)[C@H](O)[C@@H]1O)C1CC2CN(C(=O)Nc3ccc(NC(=O)C(C)(C)C)cc3)CC2C1 (some centres unmarked) [Compound 21] | 72.5 ± 4.5 µmol/L | –
23 | CC(C)(C)C(=O)Nc1ccc2[nH]c(CN3CCC(N(CCCN4CCC(O)CC4)C[C@H]4O[C@@H](n5cnc6c(N)ncnc65)[C@H](O)[C@@H]4O)CC3)nc2c1 [Compound 36] | 8.76 ± 0.61 µmol/L | H3K79me2 level mediated by DOT1L^R231Q ([1]; 5 μmol/L, WB): significantly reduced
24 | CC(C)(C)C(=O)Nc1ccc2[nH]c(CN3CCC(N(CCC(=O)NCC4CCCO4)C[C@H]4O[C@@H](n5cnc6c(N)ncnc65)[C@H](O)[C@@H]4O)CC3)nc2c1 (some centres unmarked) [Compound 32] | 96.5 ± 5.45 µmol/L | –
25 | COc1cc(CN2CC3CC(N(C[C@H]4O[C@@H](n5cnc6c(N)ncnc65)[C@H](O)[C@@H]4O)C(C)C)CC3C2)cc(OC)c1OC (some centres unmarked) [Compound 10] | 95.9 ± 4.26 µmol/L | IC50 (H460^WT cells): > 100 µmol/L
26 | COC1(OC)CCN(CCCN(C[C@H]2O[C@@H](n3cnc4c(N)ncnc43)[C@H](O)[C@@H]2O)C2CCN(Cc3nc4cc(NC(=O)C(C)(C)C)ccc4[nH]3)CC2)CC1 [Compound 41] | 32.5 ± 3.56 µmol/L | –
27 | CN(C)C(=O)CN(C[C@H]1O[C@@H](n2cnc3c(N)ncnc32)[C@H](O)[C@@H]1O)C1CCN(Cc2nc3cc(NC(=O)C(C)(C)C)ccc3[nH]2)CC1 [Compound 25] | 70 ± 2.44 µmol/L | –
28 | CC(C)(C)C(=O)Nc1ccc2nc(CN3CCC(N(CC(=O)NCc4ccco4)C[C@H]4O[C@@H](n5cnc6c(N)ncnc65)[C@H](O)[C@@H]4O)CC3)[nH]c2c1 [Compound 31] | > 100 µmol/L | –
29 | COC(=O)CN(C[C@H]1O[C@@H](n2cnc3c(N)ncnc32)[C@H](O)[C@@H]1O)C1CC2CN(C(=O)Nc3ccc(NC(=O)C(C)(C)C)cc3)CC2C1 (some centres unmarked) [Compound 19] | > 100 µmol/L | –
30 | CC(C)(C)C(=O)Nc1ccc2nc(CN3CCC(N(CC(=O)N4CCC(O)CC4)C[C@H]4O[C@@H](n5cnc6c(N)ncnc65)[C@H](O)[C@@H]4O)CC3)[nH]c2c1 [Compound 28] | 22.5 ± 1.81 µmol/L | –
31 | CC(C)N(C[C@H]1O[C@@H](n2cnc3c(N)ncnc32)[C@H](O)[C@@H]1O)C1CC2CN(Cc3c(F)cc(Br)cc3F)CC2C1 (some centres unmarked) [Compound 11] | 68.2 ± 3.03 µmol/L | IC50 (H460^WT cells): > 100 µmol/L
32 | COc1ccc(NC(=O)N2CC3CC(N(C[C@H]4O[C@@H](n5cnc6c(N)ncnc65)[C@H](O)[C@@H]4O)C(C)C)CC3C2)cc1 (some centres unmarked) [Compound 4] | 60 ± 5.84 µmol/L | IC50 (H460^WT cells): > 100 µmol/L
33 | CC(C)N(CCC1CC2CN(Cc3ccc(C#N)cc3)CC2C1)C[C@H]1O[C@@H](n2cnc3c(N)ncnc32)[C@H](O)[C@@H]1O (some centres unmarked) [Compound 16] | 96.6 ± 5.07 µmol/L | –
34 | CC(C)NC(=O)CCN(C[C@H]1O[C@@H](n2cnc3c(N)ncnc32)[C@H](O)[C@@H]1O)C1CCN(Cc2nc3cc(NC(=O)C(C)(C)C)ccc3[nH]2)CC1 [Compound 33] | 73 ± 5.07 µmol/L | –
35 | CC(C)N(CCC1CC2CN(C(=O)Nc3ccc(Br)cc3)CC2C1)C[C@H]1O[C@@H](n2cnc3c(N)ncnc32)[C@H](O)[C@@H]1O (some centres unmarked) [Compound 13] | 87.2 ± 7.63 µmol/L | –
36 | CCN1CCN(C(=O)CN(C[C@H]2O[C@@H](n3cnc4c(N)ncnc43)[C@H](O)[C@@H]2O)C2CCN(Cc3nc4ccc(NC(=O)C(C)(C)C)cc4[nH]3)CC2)CC1 [Compound 29] | 29.2 ± 1.63 µmol/L | –
37 | COC(=O)C1CCN(CCCN(C[C@H]2O[C@@H](n3cnc4c(N)ncnc43)[C@H](O)[C@@H]2O)C2CCN(Cc3nc4cc(NC(=O)C(C)(C)C)ccc4[nH]3)CC2)CC1 [Compound 40] | 55.3 ± 5.49 µmol/L | –
38 | CC(C)N(CCC1CC2CN(Cc3ccc(F)c(F)c3)CC2C1)C[C@H]1O[C@@H](n2cnc3c(N)ncnc32)[C@H](O)[C@@H]1O (some centres unmarked) [Compound 17] | 82 ± 3.25 µmol/L | –
